Measured values reported in ChEMBL document CHEMBL3526060, “Impact of hydrolysis-mediated clearance on the pharmacokinetics of novel anaplastic lymphoma kinase inhibitors” (Drug Metab Dispos, 2013).

Experiments:
[1] = Cmax in CD-1 mouse at 100 mg/kg, po administered through gavage by LC-MS/MS analysis; format: ADME, organism-based; set-up: dose 100 mg/kg, route oral; conditions: in vivo
Method in brief: (§1)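 Male CD-1 mice, fasted overnight, food returned 2 h post-dose; single oral gavage at 20, 50 or 100 mg/kg. Terminal cardiac-puncture blood at 0.25, 0.5, 1, 2, 4, 6, 8, 24 h, 3 mice per time point; heparinized plasma extracted into acetonitrile/formic acid with IS, LC-MS/MS. Noncompartmental analysis: linear trapezoidal AUC extrapolated to infinity, CL/F, F relative to 2 mg/kg IV.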

[2] = Intrinsic clearance in CD-1 mouse liver microsomes at 0.1 uM by LC-MS/MS analysis in presence of NADPH; format: ADME; conditions: read-out: CLH
Method in brief: (§2)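 Liver microsomes (0.25 mg/mL protein, 0.1 M phosphate pH 7.4) from mouse, rat, dog or human; substrate 0.1 or 1 µM with 1 mM NADPH (mouse also without). Samples at 0, 10, 20, 30, 40 min into acetonitrile with tolbutamide, centrifuged, LC-MS/MS; CLint = (0.693/t1/2)/microsomal protein concentration.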

[3] = Cmax in CD-1 mouse at 50 mg/kg, po administered through gavage by LC-MS/MS analysis; format: ADME, organism-based; set-up: dose 50 mg/kg, route oral; conditions: in vivo; method in brief: as §1
[4] = Intrinsic clearance in Beagle dog liver microsomes at 1 uM by LC-MS/MS analysis in presence of NADPH; format: ADME, Canis lupus familiaris; conditions: read-out: CLH; method in brief: as §2
[5] = Tmax in CD-1 mouse at 50 mg/kg, po administered through gavage by LC-MS/MS analysis; format: ADME, organism-based; set-up: dose 50 mg/kg, route oral; conditions: in vivo; method in brief: as §1
[6] = AUC (0 to infinity) in CD-1 mouse at 50 mg/kg, po administered through gavage by LC-MS/MS analysis; format: ADME, organism-based; set-up: time infinity, dose 50 mg/kg, route oral; conditions: plasma; method in brief: as §1
[7] = Intrinsic clearance in CD-1 mouse liver microsomes at 1 uM by LC-MS/MS analysis in absence of NADPH; format: ADME; conditions: read-out: CLH; method in brief: as §2
[8] = Intrinsic clearance in CD-1 mouse liver microsomes at 1 uM by LC-MS/MS analysis in presence of NADPH; format: ADME; conditions: read-out: CLH; method in brief: as §2
[9] = Intrinsic clearance in Sprague-Dawley rat liver microsomes at 1 uM by LC-MS/MS analysis in presence of NADPH; format: ADME; conditions: read-out: CLH; method in brief: as §2
[10] = Half life in CD-1 mouse at 50 mg/kg, po administered through gavage by LC-MS/MS analysis; format: ADME, organism-based; set-up: dose 50 mg/kg, route oral; conditions: in vivo; method in brief: as §1
Plasma [11] = test: Drug metabolism in CD-1 mouse plasma assessed as maximum intrinsic clearance for hydrolysis metabolite formation by LC-MS/MS analysis; format: ADME, cell-free
Method in brief: (§3)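 Mouse plasma depletion kinetics at 37 °C, substrate range 0.0023–5 µM, up to 3 h; samples quenched into acetonitrile/tolbutamide, LC-MS/MS. CLint per concentration from t1/2; apparent Vmax and Km fitted by nonlinear regression to Michaelis-Menten, formation rate simulated from fit; mean of two replicates.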

[12] = Plasma clearance in CD-1 mouse at 2 mg/kg, iv administered as single bolus dose by LC-MS/MS analysis; format: ADME, organism-based; set-up: dose 2 mg/kg, route intravenous
Method in brief: (§4)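 Single 2 mg/kg IV bolus via lateral tail vein to male CD-1 mice. Mice euthanized at 0.083–24 h, 3 per time point (27 animals); cardiac-puncture blood into heparin on ice, plasma spun at 4 °C and immediately extracted with acetonitrile/0.1% formic acid plus IS, LC-MS/MS. Noncompartmental CL = Dose/AUC0–inf, t1/2 = 0.693/k, Vss from AUMC/AUC, MRT = Vss/CL.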

Plasma [13] = test: Metabolic stability in CD-1 mouse plasma assessed as hydrolysis product M1 [(1s,4s)-4-(2-amino-6-((4-(2-hydroxypropan-2-yl)piperidin-1-yl)methyl)-1H-benzo[d]imidazol-1-yl)-N-isopropylcyclohexanecarboxamide] formation at 5 uM after 20 mins by LC-MS/MS analysis; format: ADME, cell-free
[14] = Apparent oral clearance in CD-1 mouse at 50 mg/kg, po administered through gavage by LC-MS/MS analysis; format: ADME, organism-based; set-up: dose 50 mg/kg, route oral; conditions: in vivo; method in brief: as §1
[15] = Cmax in CD-1 mouse at 20 mg/kg, po administered through gavage by LC-MS/MS analysis; format: ADME, organism-based; set-up: dose 20 mg/kg, route oral; conditions: in vivo; method in brief: as §1
[16] = Drug metabolism in CD-1 mouse NADPH-fortified liver microsomes assessed as hydrolysis metabolite formation rate by LC-MS/MS analysis; format: ADME
Method in brief: (§5)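 Mouse liver microsomes 0.25 mg/mL in 0.1 M phosphate pH 7.4, with or without 1 mM NADPH, substrate 0.0023–5 µM; sampling to 40 min into acetonitrile/IS, LC-MS/MS depletion. Hydrolysis Vmax/Km solved from no-NADPH incubations, then NADPH-dependent constants; metabolite formation rate simulated from fitted constants; duplicates.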

[17] = Half life in CD-1 mouse at 100 mg/kg, po administered through gavage by LC-MS/MS analysis; format: ADME, organism-based; set-up: dose 100 mg/kg, route oral; conditions: in vivo; method in brief: as §1
[18] = Oral bioavailability in CD-1 mouse at 20 mg/kg administered through gavage by LC-MS/MS analysis relative to 2 mg/kg, iv dose; format: ADME, organism-based; conditions: in vivo; method in brief: as §1
[19] = Intrinsic clearance in human liver microsomes at 0.1 uM by LC-MS/MS analysis in presence of NADPH; format: ADME; conditions: read-out: CLH; method in brief: as §2
[20] = In vitro half life in CD-1 mouse plasma at 0.83 uM by LC-MS/MS analysis; format: ADME, cell-free
Method in brief: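 Screening stability: compound at 0.83 µM in mouse plasma at 37 °C, up to 3 h; timed aliquots quenched into acetonitrile with tolbutamide IS, centrifuged, LC-MS/MS; half-life from depletion, CLint = (0.693/t1/2)/plasma concentration.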

[21] = Half life in CD-1 mouse at 2 mg/kg, iv administered as single bolus dose by LC-MS/MS analysis; format: ADME, organism-based; set-up: dose 2 mg/kg, route intravenous; conditions: in vivo; method in brief: as §4
[22] = Apparent oral clearance in CD-1 mouse at 100 mg/kg, po administered through gavage by LC-MS/MS analysis; format: ADME, organism-based; set-up: dose 100 mg/kg, route oral; conditions: in vivo; method in brief: as §1
Plasma [23] = test: Drug metabolism in CD-1 mouse plasma assessed as hydrolysis metabolite formation rate by LC-MS/MS analysis; format: ADME, cell-free; method in brief: as §3
[24] = Mean residence time in CD-1 mouse at 2 mg/kg, iv administered as single bolus dose by LC-MS/MS analysis; format: ADME, organism-based; set-up: dose 2 mg/kg, route intravenous; conditions: in vivo; method in brief: as §4
[25] = Volume of distribution at steady state in CD-1 mouse at 2 mg/kg, iv administered as single bolus dose by LC-MS/MS analysis; format: ADME, organism-based; set-up: dose 2 mg/kg, route intravenous; conditions: in vivo, read-out: Vdss; method in brief: as §4
[26] = AUC (0 to infinity) in CD-1 mouse at 20 mg/kg, po administered through gavage by LC-MS/MS analysis; format: ADME, organism-based; set-up: time infinity, dose 20 mg/kg, route oral; conditions: plasma; method in brief: as §1
[27] = Half life in CD-1 mouse at 20 mg/kg, po administered through gavage by LC-MS/MS analysis; format: ADME, organism-based; set-up: dose 20 mg/kg, route oral; conditions: in vivo; method in brief: as §1
[28] = Intrinsic clearance in CD-1 mouse liver microsomes at 0.1 uM by LC-MS/MS analysis in absence of NADPH; format: ADME; conditions: read-out: CLH; method in brief: as §2
[29] = Apparent oral clearance in CD-1 mouse at 20 mg/kg, po administered through gavage by LC-MS/MS analysis; format: ADME, organism-based; set-up: dose 20 mg/kg, route oral; conditions: in vivo; method in brief: as §1
[30] = Fraction unbound in CD-1 mouse liver microsomes after 7 hrs by equilibrium dialysis method; format: ADME
Method in brief: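 Equilibrium dialysis of 0.25 mg/mL mouse liver microsomes in phosphate buffer against PBS, 7 h at 37 °C, 5% CO2, test compound 0.1, 0.5 or 2 µM, triplicate; LC-MS/MS; fraction unbound = buffer/microsome concentration.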

[31] = Tmax in CD-1 mouse at 20 mg/kg, po administered through gavage by LC-MS/MS analysis; format: ADME, organism-based; set-up: dose 20 mg/kg, route oral; conditions: in vivo; method in brief: as §1
[32] = Oral bioavailability in CD-1 mouse at 100 mg/kg administered through gavage by LC-MS/MS analysis relative to 2 mg/kg, iv dose; format: ADME, organism-based; conditions: in vivo; method in brief: as §1
[33] = Drug metabolism in CD-1 mouse liver microsomes assessed as hydrolysis metabolite formation rate by LC-MS/MS analysis; format: ADME; method in brief: as §5
[34] = AUC (0 to infinity) in CD-1 mouse at 100 mg/kg, po administered through gavage by LC-MS/MS analysis; format: ADME, organism-based; set-up: time infinity, dose 100 mg/kg, route oral; conditions: plasma; method in brief: as §1
[35] = Fraction unbound in CD-1 mouse plasma after 7 hrs by equilibrium dialysis method; format: ADME, cell-free
Method in brief: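 Mouse plasma pre-treated 20 min with 100 µM DFP to block hydrolysis, spiked at 0.1, 0.5 or 2 µM, equilibrium dialysis against PBS for 7 h at 37 °C, 5% CO2, triplicate; matrix-matched samples extracted with acetonitrile/IS, LC-MS/MS; fu = buffer/plasma concentration.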

[36] = Intrinsic clearance in human liver microsomes at 1 uM by LC-MS/MS analysis in presence of NADPH; format: ADME; conditions: read-out: CLH; method in brief: as §2
[37] = AUC (0 to infinity) in CD-1 mouse at 2 mg/kg, iv administered as single bolus dose by LC-MS/MS analysis; format: ADME, organism-based; set-up: time infinity, dose 2 mg/kg, route intravenous; conditions: plasma; method in brief: as §4
Mus musculus = test: Oral bioavailability in CD-1 mouse at 50 mg/kg administered through gavage by LC-MS/MS analysis relative to 2 mg/kg, iv dose; format: ADME, organism-based; conditions: in vivo; method in brief: as §1
[38] = Tmax in CD-1 mouse at 100 mg/kg, po administered through gavage by LC-MS/MS analysis; format: ADME, organism-based; set-up: dose 100 mg/kg, route oral; conditions: in vivo; method in brief: as §1
[39] = Intrinsic clearance in Sprague-Dawley rat liver microsomes at 0.1 uM by LC-MS/MS analysis in presence of NADPH; format: ADME; conditions: read-out: CLH; method in brief: as §2

Cmax [1]: 15.2 µM
microsomal CLint at 0.1 µM [2]: 891 µL/min/mg
Cmax [3]: 10.7 µM
microsomal CLint at 1 µM [4]: 33 µL/min/mg
Tmax [5]: 1 h
AUC(0-inf) [6]: 23.7 µM·h
microsomal CLint at 1 µM [7]: 50 µL/min/mg
microsomal CLint at 1 µM [8]: 110 µL/min/mg
microsomal CLint at 1 µM [9]: 13 µL/min/mg
half-life [10]: 2.3 h
CL (Plasma [11]): 71.4 uL/min.ml
clearance [12]: 92 mL/min/kg
Drug metabolism (Plasma [13]): metabolite_detected
CL/F [14]: 60.8 mL/min/kg
Cmax [15]: 0.782 µM
Vmax(app) [16]: 45.4 pmol/min/mg
Km ([16]; read-out: Km(app)): 0.263 µM
half-life [17]: 2.17 h
bioavailability [18]: 21.1%
microsomal CLint at 0.1 µM [19]: 93 µL/min/mg
half-life at 0.83 µM [20]: 0.2 h
half-life [21]: 1.05 h
CL/F [22]: 77.2 mL/min/kg
Vmax(app) (Plasma [23]): 19.7 pmol/min/mL
Km (Plasma [23]; read-out: Km(app)): 0.276 µM
MRT [24]: 0.474 h
Vd [25]: 2.62 L/kg
AUC(0-inf) [26]: 1.31 µM·h
half-life [27]: 1.23 h
microsomal CLint at 0.1 µM [28]: 805 µL/min/mg
CL/F [29]: 437 mL/min/kg
fraction unbound at 7 h [30]: 0.76
Tmax [31]: 0.25 h
bioavailability [32]: 120%
Vmax(app) [33]: 82 pmol/min/mg
Km ([33]; read-out: Km(app)): 0.0437 µM
AUC(0-inf) [34]: 37.4 µM·h
fraction unbound at 7 h [35]: 0.02
microsomal CLint at 1 µM [36]: 67 µL/min/mg
AUC(0-inf) [37]: 0.627 µM·h
F (Mus musculus): 151%
Tmax [38]: 1 h
microsomal CLint at 0.1 µM [39]: 14 µL/min/mg
SMILES: CC(C)NC(=O)[C@H]1CC[C@@H](n2/c(=N/C(=O)c3ccc(F)cc3)[nH]c3ccc(CN4CCC(C(C)(C)O)CC4)cc32)CC1
